Measurements: ChEMBL document CHEMBL4689842, “EUbOPEN Chemogenomics Library wave 1” (2021)

System: HEK-293T
Test: Multiplex assay against HEK293T;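 as to Population Tubulin-Different-Phenotype (%): share of the cells with healthy nuclei that show this phenotype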
Assay type: toxicity, cell-based
Conditions: human
Method in brief: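 Imaging took place on a CQ1 microscope at 37°C and 5% CO2 once compound had been added to live cells stained at seeding with Hoechst33342, BioTracker Green Microtubule Cytoskeleton Dye, MitoTracker Red and Annexin V Alexa Fluor 680. CellPathfinder machine-learning gating classed cells as Hoechst high-intensity objects or normal cells, classed normal cells as having healthy, pyknosed or fragmented nuclei, and classed pyknosed cells as mitotic or apoptotic. Tubulin, mitochondrial-mass and membrane-permeability phenotypes are per cents of the healthy-nucleus cells.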

[1] = 12 h, 1 µM, compound concentration 1 uM, replicate 1
[2] = 12 h, 1 µM, compound concentration 1 uM, replicate 2
[3] = 12 h, 10 µM, compound concentration 10 uM, replicate 1
[4] = 12 h, 10 µM, compound concentration 10 uM, replicate 2
[5] = 24 h, 1 µM, compound concentration 1 uM, replicate 1
[6] = 24 h, 1 µM, compound concentration 1 uM, replicate 2
[7] = 24 h, 10 µM, compound concentration 10 uM, replicate 1
[8] = 24 h, 10 µM, compound concentration 10 uM, replicate 2
[9] = 48 h, 1 µM, compound concentration 1 uM, replicate 1
[10] = 48 h, 1 µM, compound concentration 1 uM, replicate 2
[11] = 48 h, 10 µM, compound concentration 10 uM, replicate 1
[12] = 48 h, 10 µM, compound concentration 10 uM, replicate 2

For `CC(C)Oc1ccccc1C(=O)Nc1ccccc1C(=O)Nc1cccc(S(=O)(=O)C(F)(F)F)c1`, the “Population Apoptotic (%)” value [1] was 64%, the “Population Fragmented Nuclei (%)” value [1] was 10% and the “Population Healthy Nuclei (%)” value [1] was 41%. For the same compound, the “Population Hoechst High Intensity Objects (%)” value [1] was 14%, the “Population Membrane Permeable-Phenotype (%)” value [1] was 3% and the “Population Mitochondria Different-Phenotype (%)” value [1] was 90%. The “Population Mitotic Cells (%)” value [1] was 35%, the “Population Normal (%)” value [1] was 85% and the “Population Pyknosed Nuclei (%)” value [1] was 47%. The “Population Tubulin-Different-Phenotype (%)” value [1] was 77%, the “Total Cell Count” value [1] was 237 and the “Population Apoptotic (%)” value [2] was 34%. The “Population Fragmented Nuclei (%)” value [2] was 7%, the “Population Healthy Nuclei (%)” value [2] was 37% and the “Population Hoechst High Intensity Objects (%)” value [2] was 6%. For the same compound, the “Population Membrane Permeable-Phenotype (%)” value [2] was 8%, the “Population Mitochondria Different-Phenotype (%)” value [2] was 58% and the “Population Mitotic Cells (%)” value [2] was 65%. For the same compound, the “Population Normal (%)” value [2] was 93%, the “Population Pyknosed Nuclei (%)” value [2] was 55% and the “Population Tubulin-Different-Phenotype (%)” value [2] was 76%. The “Total Cell Count” value [2] was 214, the “Population Fragmented Nuclei (%)” value [3] was 11% and the “Population Healthy Nuclei (%)” value [3] was 31%. For the same compound, the “Population Hoechst High Intensity Objects (%)” value [3] was 13%, the “Population Membrane Permeable-Phenotype (%)” value [3] was 6% and the “Population Mitochondria Different-Phenotype (%)” value [3] was 91%. The “Population Mitotic Cells (%)” value [3] was 34%, the “Population Normal (%)” value [3] was 87% and the “Population Pyknosed Nuclei (%)” value [3] was 57%. The “Population Tubulin-Different-Phenotype (%)” value [3] was 87%, the “Total Cell Count” value [3] was 300 and the “Population Apoptotic (%)” value [4] was 66%. For the same compound, the “Population Fragmented Nuclei (%)” value [4] was 7%, the “Population Healthy Nuclei (%)” value [4] was 21% and the “Population Hoechst High Intensity Objects (%)” value [4] was 4%. The “Population Membrane Permeable-Phenotype (%)” value [4] was 9%, the “Population Mitochondria Different-Phenotype (%)” value [4] was 71% and the “Population Mitotic Cells (%)” value [4] was 33%. The “Population Normal (%)” value [4] was 95%, the “Population Pyknosed Nuclei (%)” value [4] was 71% and the “Population Tubulin-Different-Phenotype (%)” value [4] was 83%. For the same compound, the “Total Cell Count” value [4] was 206, the “Population Apoptotic (%)” value [5] was 64% and the “Population Fragmented Nuclei (%)” value [5] was 16%. The “Population Healthy Nuclei (%)” value [5] was 44%, the “Population Hoechst High Intensity Objects (%)” value [5] was 14% and the “Population Membrane Permeable-Phenotype (%)” value [5] was 0%. The “Population Mitochondria Different-Phenotype (%)” value [5] was 90%, the “Population Mitotic Cells (%)” value [5] was 35% and the “Population Normal (%)” value [5] was 85%. For the same compound, the “Population Pyknosed Nuclei (%)” value [5] was 38%, the “Population Tubulin-Different-Phenotype (%)” value [5] was 67% and the “Total Cell Count” value [5] was 263. For the same compound, the “Population Apoptotic (%)” value [6] was 42%, the “Population Fragmented Nuclei (%)” value [6] was 8% and the “Population Healthy Nuclei (%)” value [6] was 50%. The “Population Hoechst High Intensity Objects (%)” value [6] was 3%, the “Population Membrane Permeable-Phenotype (%)” value [6] was 3% and the “Population Mitochondria Different-Phenotype (%)” value [6] was 66%. For the same compound, the “Population Mitotic Cells (%)” value [6] was 58%, the “Population Normal (%)” value [6] was 96% and the “Population Pyknosed Nuclei (%)” value [6] was 41%. The “Population Tubulin-Different-Phenotype (%)” value [6] was 83%, the “Total Cell Count” value [6] was 253 and the “Population Apoptotic (%)” value [7] was 61%. The “Population Fragmented Nuclei (%)” value [7] was 18%, the “Population Healthy Nuclei (%)” value [7] was 31% and the “Population Hoechst High Intensity Objects (%)” value [7] was 11%. For the same compound, the “Population Membrane Permeable-Phenotype (%)” value [7] was 4%, the “Population Mitochondria Different-Phenotype (%)” value [7] was 94% and the “Population Mitotic Cells (%)” value [7] was 38%. The “Population Normal (%)” value [7] was 88%, the “Population Pyknosed Nuclei (%)” value [7] was 49% and the “Population Tubulin-Different-Phenotype (%)” value [7] was 77%. For the same compound, the “Total Cell Count” value [7] was 332, the “Population Apoptotic (%)” value [8] was 78% and the “Population Fragmented Nuclei (%)” value [8] was 7%. The “Population Healthy Nuclei (%)” value [8] was 25%, the “Population Hoechst High Intensity Objects (%)” value [8] was 3% and the “Population Membrane Permeable-Phenotype (%)” value [8] was 9%. For the same compound, the “Population Mitochondria Different-Phenotype (%)” value [8] was 84%, the “Population Mitotic Cells (%)” value [8] was 21% and the “Population Normal (%)” value [8] was 96%. For the same compound, the “Population Pyknosed Nuclei (%)” value [8] was 67%, the “Population Tubulin-Different-Phenotype (%)” value [8] was 81% and the “Total Cell Count” value [8] was 217. For the same compound, the “Population Apoptotic (%)” value [9] was 63%, the “Population Fragmented Nuclei (%)” value [9] was 19% and the “Population Healthy Nuclei (%)” value [9] was 43%. For the same compound, the “Population Hoechst High Intensity Objects (%)” value [9] was 16%, the “Population Membrane Permeable-Phenotype (%)” value [9] was 2% and the “Population Mitochondria Different-Phenotype (%)” value [9] was 66%. The “Population Mitotic Cells (%)” value [9] was 36%, the “Population Normal (%)” value [9] was 83% and the “Population Pyknosed Nuclei (%)” value [9] was 36%. For the same compound, the “Population Tubulin-Different-Phenotype (%)” value [9] was 50%, the “Total Cell Count” value [9] was 286 and the “Population Apoptotic (%)” value [10] was 25%. For the same compound, the “Population Fragmented Nuclei (%)” value [10] was 6%, the “Population Healthy Nuclei (%)” value [10] was 73% and the “Population Hoechst High Intensity Objects (%)” value [10] was 5%. For the same compound, the “Population Membrane Permeable-Phenotype (%)” value [10] was 3%, the “Population Mitochondria Different-Phenotype (%)” value [10] was 46% and the “Population Mitotic Cells (%)” value [10] was 74%. The “Population Normal (%)” value [10] was 94%, the “Population Pyknosed Nuclei (%)” value [10] was 19% and the “Population Tubulin-Different-Phenotype (%)” value [10] was 74%. The “Total Cell Count” value [10] was 393, the “Population Apoptotic (%)” value [11] was 59% and the “Population Fragmented Nuclei (%)” value [11] was 35%. The “Population Healthy Nuclei (%)” value [11] was 30%, the “Population Hoechst High Intensity Objects (%)” value [11] was 13% and the “Population Membrane Permeable-Phenotype (%)” value [11] was 3%. For the same compound, the “Population Mitochondria Different-Phenotype (%)” value [11] was 89%, the “Population Mitotic Cells (%)” value [11] was 40% and the “Population Normal (%)” value [11] was 86%. For the same compound, the “Population Pyknosed Nuclei (%)” value [11] was 34%, the “Population Tubulin-Different-Phenotype (%)” value [11] was 50% and the “Total Cell Count” value [11] was 401. The “Population Apoptotic (%)” value [12] was 58%, the “Population Fragmented Nuclei (%)” value [12] was 16% and the “Population Healthy Nuclei (%)” value [12] was 26%. The “Population Hoechst High Intensity Objects (%)” value [12] was 5%, the “Population Membrane Permeable-Phenotype (%)” value [12] was 15% and the “Population Mitochondria Different-Phenotype (%)” value [12] was 64%. For the same compound, the “Population Mitotic Cells (%)” value [12] was 41%, the “Population Normal (%)” value [12] was 94% and the “Population Pyknosed Nuclei (%)” value [12] was 56%. For the same compound, the “Population Tubulin-Different-Phenotype (%)” value [12] was 79% and the “Total Cell Count” value [12] was 251.
